The source of these data is ChEMBL document CHEMBL2321652, “Design and synthesis of HIV-1 protease inhibitors for a long-acting injectable drug application” (Bioorg Med Chem Lett, 2013).

Series [1] has as its system Human immunodeficiency virus 1. Kind of series: Selectivity ratio of EC50 for Human immunodeficiency virus 1 3B clinical isolate harboring L10I/I13V/M46I/I50V/L63P/L76V protease mutant to EC50 for wild type Human immunodeficiency virus 1 3B. The series is classed as functional.
Series [2] deals with Human immunodeficiency virus 1. Kind of series: Antiviral activity against Human immunodeficiency virus 1 3B clinical isolate harboring L10I/K20R/M36I/G48V/ I62V/A71V/V82A/I93L protease mutant infected in human MT4 cells assessed as inhibition of viral replication. The series is classed as functional, organism-based. The gist of the method:
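Each assay run in quadruplicate. Values are averages of at least two independent experiments, typically three to four. Cytotoxicity (CC50) was measured in parallel in MT4 cells.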

Series [3] can be described thus: Cytotoxicity against human MT4 cells. Type of series: cell-based.
In series [4] the test system is Human immunodeficiency virus 1. Kind of series: Antiviral activity against Human immunodeficiency virus 1 3B clinical isolate harboring L10I/M46I/I64V/I84V/L90M/I93L protease mutant infected in human MT4 cells assessed as inhibition of viral replication. Type of series: functional, organism-based. The gist of the method:
(§1)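 Inhibition of replication in MT4 cells infected with protease-mutant HIV-1 clinical isolates, reported as EC50. Each assay run in quadruplicate. Values are averages of at least two independent experiments, typically three to four. Cytotoxicity (CC50) was measured in parallel in MT4 cells.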

In series [5] the test system is Human immunodeficiency virus 1. The experiment in a line: Selectivity ratio of EC50 for Human immunodeficiency virus 1 3B clinical isolate harboring L10I/K20R/M36I/G48V/ I62V/A71V/V82A/I93L protease mutant to EC50 for wild type Human immunodeficiency virus 1 3B. The series is classed as functional.
Series [6] concerns Human immunodeficiency virus 1. Kind of series: Selectivity ratio of EC50 for Human immunodeficiency virus 1 3B clinical isolate harboring L10I/M46I/I64V/I84V/L90M/I93L protease mutant to EC50 for wild type Human immunodeficiency virus 1 3B. Type of series: functional.
Series [7] concerns Human immunodeficiency virus 1. Kind of series: Antiviral activity against wild type Human immunodeficiency virus 1 3B infected in human MT4 cells assessed as inhibition of viral replication in presence of 50% human serum.
The nature of series [8]: Drug metabolism in human liver microsomes at 1 uM after 15 mins. The series is classed as ADME, Microsome. The settings on record: read-out: Drug metabolism. The gist of the method: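 Human liver microsome incubation at 37 °C for 15 min with compound at 1 µM; turnover expressed as percent of compound metabolized.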
Series [9] in a line: Plasma clearance in rat at 2 mg/kg, iv. The arrangement: dose 2 mg/kg, route intravenous. Type of series: ADME, organism-based. The essentials: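 Single intravenous dose of 2 mg/kg in rats. The formulation is typically 1 mg/mL in PEG400/ethanol/saline (70/20/10). Clearance values are averages from two or three animals. High is >3 L/h/kg (>70% liver blood flow) and low is <1.3 L/h/kg (<30%).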

Series [10] relates to Human immunodeficiency virus 1. The experiment in a line: Antiviral activity against wild type Human immunodeficiency virus 1 3B infected in human MT4 cells assessed as inhibition of viral replication. Type of series: functional, organism-based. The essentials: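 EC50 values are averages of at least two independent experiments (typically three to four), each run in quadruplicate. For the serum-shifted line, the same antiviral assay includes 50% human serum, used as a functional measure of plasma protein binding.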

Series [11] deals with Human immunodeficiency virus 1. The experiment in a line: Antiviral activity against Human immunodeficiency virus 1 3B clinical isolate harboring L10I/I13V/M46I/I50V/L63P/L76V protease mutant infected in human MT4 cells assessed as inhibition of viral replication. The series is classed as functional, organism-based. The gist of the method: as §1
Series [12] is described as follows: Aqueous solubility of the compound in crystalline polymorphic form. Type of series: physicochemical.
Series [13] in a line: Bioavailability in rat at 100 mg/mL formulated with 25 mg/mL of polysorbate 20 and 9 mg/mL of NaCl in water administered intramuscularly measured after 1 month. Type of series: ADME, organism-based. The settings on record: in vivo, im. The essentials:
(§2)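 Nanosuspension depot given by a single intramuscular injection in rats. Blood is sampled at regular intervals over two months. Absolute bioavailability is assessed after 1 month of sampling as ((AUC_IM × dose_IV)/(AUC_IV × dose_IM)) × 100, relative to intravenous dosing.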

Series [14] is described as follows: Bioavailability in rat at 50 mg/mL formulated with 12.5 mg/mL of poloxamer 338 and sucrose in water administered intramuscularly measured after 1 month. The series is classed as ADME, organism-based. The settings on record: in vivo, im. The essentials:
as §2

Series [15] can be described thus: Bioavailability in rat at 50 mg/mL formulated with Vit-E TPGS in water administered intramuscularly measured after 1 month. The series is classed as ADME, organism-based. The settings on record: in vivo, im. The gist of the method: as §2
Series [16] can be described thus: Bioavailability in rat at 50 mg/mL formulated with Vit-E TPGS, DSPG and sucrose in water administered intramuscularly measured after 1 month. Particulars: in vivo, im. The series is classed as ADME, organism-based. The gist of the method:
as §2

Series [17] in a line: Bioavailability in rat at 100 mg/mL formulated with polysorbate 20 and NaCl in water administered intramuscularly measured after 1 month. Type of series: ADME, organism-based. Particulars: in vivo, im. The gist of the method:
as §2

The nature of series [18]: Bioavailability in rat at 50 mg/mL formulated with 25 mg/mL of poloxamer 338 and sucrose in water administered intramuscularly measured after 1 month. The series is classed as ADME, organism-based. The settings on record: in vivo, im. The essentials: as §2

Broadly, the EC50 is the concentration giving half of the maximal effect. For orientation: CC50 means the concentration giving 50% cytotoxicity. A lower CC50 goes with greater toxicity to the cells. Turning to `CC(C)CN(C[C@@H](O)[C@H](Cc1ccccc1)NC(=O)O[C@H]1CO[C@H]2OCC[C@H]21)S(=O)(=O)c1ccc(N)cc1`, the figures for the “Ratio EC50” value in series [1], in [5] and in series [6] were 8, less than 1 and 2, respectively. The values for the EC50 in series [2], in [4] and in series [7] were 2.4 nM, 12 nM and 17 nM, respectively. Besides, in [3], the CC50 was greater than 10000 nM.

The clearance is a measure of how efficiently the substance is removed, as volume per time. Regarding `COC(=O)N[C@H](C(=O)N[C@@H](Cc1ccc(-c2ccc(OC)nc2)cc1)[C@@H](O)C[C@@H](Cc1ccccc1F)C(=O)N[C@H]1c2cc(F)cc(C)c2OC[C@H]1O)C(C)(C)C`, the “Ratio EC50” value is reported as 2 in series [1], less than 1 in [5] and 3 in [6]. For the same compound, the EC50 in series [2] came out at 1.5 nM; in series [10], 1.8 nM; in [11], 3.3 nM; in series [4], 5.4 nM; in [7] it was 6.8 nM. Besides, the metabolised at 0.25 h, 1 µM in series [8] was found to be 17%. For the same compound, the CC50 in series [3] was greater than 10000 nM. For the same compound, the clearance in series [9] is 26.7 mL/min/kg.

On to `COC(=O)N[C@H](C(=O)N[C@@H](Cc1ccccc1)[C@@H](O)CN(Cc1ccc(-c2ccccn2)cc1)NC(=O)[C@@H](NC(=O)OC)C(C)(C)C)C(C)(C)C` [ATAZANAVIR], for which the results for the “Ratio EC50” value in series [1], in [5] and in [6] were less than 1, 9 and 8, respectively. The CC50 in series [3] was greater than 10000 nM. Besides, the EC50 in series [10] was 6.8 nM; in [4], 57 nM; in series [7], 13 nM.

What is called solubility is the concentration that dissolves in the medium under given conditions. What is called bioavailability is the share of a dose that reaches the circulation, judged against a reference dose that is usually intravenous. High values mean much systemic uptake, low ones little systemic uptake. For `COC(=O)N[C@H](C(=O)N[C@@H](Cc1ccc(-c2ccc(OC)nc2)cc1)[C@@H](O)C[C@@H](Cc1ccccc1F)C(=O)N[C@H]1[C@H](C)CCC[C@H]1O)C(C)(C)C`, the “Ratio EC50” value in series [1], in series [5] and in series [6] was less than 1 in each case. Further, in series [12], the solubility is less than 100 µg/mL. The EC50 in series [2] came to 0.5 nM; in series [10], 0.8 nM; in [11], 0.3 nM; in [7], 2 nM. In addition, in [8], the metabolised at 0.25 h, 1 µM came to 99%. Moreover, in series [3], the CC50 was greater than 10000 nM. In series [13], this compound registered a bioavailability at 1 month greater than 100%. Also, in series [9], the clearance was 90 mL/min/kg.

In the case of `COC(=O)N[C@H](C(=O)N[C@@H](Cc1ccc(-c2ccc(OC)nc2)cc1)[C@@H](O)C[C@@H](Cc1ccccc1F)C(=O)N[C@H]1c2ccsc2CC[C@H]1O)C(C)(C)C`, the “Ratio EC50” value in series [1], in series [5] and in series [6] was less than 1 throughout. In series [12], this compound had a solubility of less than 100 µg/mL. Moreover, the EC50 is 0.4 nM in series [2]; 1.1 nM in [10]; 0.6 nM in series [11]; 0.9 nM in [4]; 3.7 nM in series [7]. In addition, the metabolised at 0.25 h, 1 µM in series [8] came to 91%. This compound showed a CC50 in series [3] greater than 10000 nM. Besides, the bioavailability at 1 month in series [14] was greater than 100%; in series [15] it was 100%. In [9], the clearance was 80 mL/min/kg.

With `COC(=O)N[C@H](C(=O)N[C@@H](Cc1ccc(-c2ccc(N(C)C)nc2)cc1)[C@@H](O)C[C@@H](Cc1ccccc1F)C(=O)N[C@H]1c2cc(F)cc(Cl)c2OC[C@H]1O)C(C)(C)C`, the bioavailability at 1 month was determined as 12% in series [16], 3% in series [17] and 5% in series [18]. In addition, the “Ratio EC50” value in [1], in series [5] and in series [6] was less than 1 each time. This compound also registered a solubility in series [12] of less than 100 µg/mL. For the same compound, the EC50 in [2] was 0.8 nM; in [10] it was 1.7 nM; in [11], 0.9 nM; in series [4], 1.3 nM; in series [7] it was 6 nM. The metabolised at 0.25 h, 1 µM in [8] was 22%. In [3], this compound yielded a CC50 greater than 10000 nM. Also, the clearance in series [9] is 13.3 mL/min/kg.

Regarding `COC(=O)N[C@H](C(=O)N[C@@H](Cc1ccccc1)[C@@H](O)C[C@@H](Cc1ccccc1)C(=O)N[C@H]1c2ccccc2OC[C@H]1O)C(C)(C)C`, the “Ratio EC50” value was less than 1 in series [1], less than 1 in series [5] and 2 in series [6]. In addition, the EC50 in [2] worked out at 7 nM; in [10] it was 10 nM; in series [11], 6 nM; in series [4] it was 19 nM; in series [7], 19 nM. Also, the metabolised at 0.25 h, 1 µM in series [8] was determined as 99%. Further, the CC50 in [3] was greater than 10000 nM. The same compound gave a clearance in [9] of 66.7 mL/min/kg.
